Laboratory results as given in ChEMBL document CHEMBL1136157, “Synthesis of 3a,4-dihydro-3H-[1]benzopyrano[4,3-c]isoxazoles, displaying combined 5-HT uptake inhibiting and alpha(2)-adrenoceptor antagonistic activities: a novel series of potential antidepressants” (Bioorg Med Chem Lett, 2003).

What was measured:
[1] = biological target: T1, Alpha-2B adrenergic receptor (Homo sapiens, UniProt P18089); experiment: In vitro binding affinity towards human alpha-2B adrenergic receptor using [3H]rauwolscine
T1 sequence (P18089 whole entry): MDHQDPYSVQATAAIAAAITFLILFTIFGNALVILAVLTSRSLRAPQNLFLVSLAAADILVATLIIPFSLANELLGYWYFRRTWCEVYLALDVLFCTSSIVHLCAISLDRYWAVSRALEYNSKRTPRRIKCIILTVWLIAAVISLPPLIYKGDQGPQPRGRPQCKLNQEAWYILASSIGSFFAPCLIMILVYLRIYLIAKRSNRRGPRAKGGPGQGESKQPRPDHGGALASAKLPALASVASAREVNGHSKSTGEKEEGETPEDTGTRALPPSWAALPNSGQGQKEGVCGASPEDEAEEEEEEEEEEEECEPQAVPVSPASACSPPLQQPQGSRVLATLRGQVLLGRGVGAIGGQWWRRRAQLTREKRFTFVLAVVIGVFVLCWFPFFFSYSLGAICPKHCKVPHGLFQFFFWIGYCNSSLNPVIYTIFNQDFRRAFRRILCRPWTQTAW

[2] = biological target: T2, Alpha-2C adrenergic receptor (Homo sapiens, UniProt P18825); experiment: In vitro binding affinity towards human adrenergic alpha-2C adrenergic receptor using [3H]rauwolscine
T2 sequence (P18825 whole entry): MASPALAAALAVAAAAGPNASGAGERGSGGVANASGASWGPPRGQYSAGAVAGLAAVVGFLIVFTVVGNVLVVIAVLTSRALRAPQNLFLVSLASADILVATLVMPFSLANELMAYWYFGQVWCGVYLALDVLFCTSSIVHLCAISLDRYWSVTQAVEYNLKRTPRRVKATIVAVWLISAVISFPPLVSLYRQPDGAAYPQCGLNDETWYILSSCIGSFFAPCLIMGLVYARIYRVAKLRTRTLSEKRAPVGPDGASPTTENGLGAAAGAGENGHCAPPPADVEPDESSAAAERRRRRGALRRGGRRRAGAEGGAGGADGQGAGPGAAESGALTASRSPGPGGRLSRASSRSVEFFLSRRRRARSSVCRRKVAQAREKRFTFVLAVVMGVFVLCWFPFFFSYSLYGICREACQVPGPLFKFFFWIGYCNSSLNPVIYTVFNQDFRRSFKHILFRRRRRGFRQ

[3] = biological target: Sodium-dependent serotonin transporter (Rattus norvegicus) (UniProt P31652); experiment: In vivo effective dose required to inhibit p-chloroamphetamine induced excitation in rats upon subcutaneous administration; type: functional, organism-based
Sequence of Sodium-dependent serotonin transporter (Rattus norvegicus) (P31652 whole entry): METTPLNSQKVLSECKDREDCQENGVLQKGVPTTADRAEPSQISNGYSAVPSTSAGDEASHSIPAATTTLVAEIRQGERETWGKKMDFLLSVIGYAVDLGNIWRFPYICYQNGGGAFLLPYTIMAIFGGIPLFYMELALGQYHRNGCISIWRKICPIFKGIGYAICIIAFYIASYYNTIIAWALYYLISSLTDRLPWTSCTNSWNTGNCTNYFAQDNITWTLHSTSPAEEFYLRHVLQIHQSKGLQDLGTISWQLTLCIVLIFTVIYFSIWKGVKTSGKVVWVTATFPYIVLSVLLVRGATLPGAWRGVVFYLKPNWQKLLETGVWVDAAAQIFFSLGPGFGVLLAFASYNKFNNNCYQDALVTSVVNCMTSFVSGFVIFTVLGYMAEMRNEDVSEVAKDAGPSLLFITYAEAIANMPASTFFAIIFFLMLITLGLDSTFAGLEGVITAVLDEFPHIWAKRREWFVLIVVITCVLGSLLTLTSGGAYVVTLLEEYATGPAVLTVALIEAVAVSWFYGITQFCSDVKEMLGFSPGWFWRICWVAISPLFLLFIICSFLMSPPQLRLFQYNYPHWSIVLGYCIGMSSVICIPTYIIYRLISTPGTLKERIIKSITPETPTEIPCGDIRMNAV
How it was run: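 Overnight-starved male Wistar rats (200–250 g) given test compound or solvent sc 1 h before p-chloroamphetamine (5 mg/10 mL/kg, sc). Excitation scored over a 15-min interval starting 45 min after pCA. A score <2 was the all-or-nothing criterion for inhibition (1.0% false positives, n>200). ED50 in mg/kg.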

[4] = biological target: Adrenergic receptor alpha-2 (Rattus norvegicus) (UniProt P22086+P19328+P22909); experiment: In vivo effective dose required to inhibit xylazine-induced loss of righting in rats upon subcutaneous administration; type: functional, organism-based
[5] = biological target: T3, Alpha-2A adrenergic receptor (Homo sapiens, UniProt P08913); experiment: In vitro binding affinity towards human alpha-2A adrenergic receptor using [3H]rauwolscine
T3 sequence (P08913 whole entry): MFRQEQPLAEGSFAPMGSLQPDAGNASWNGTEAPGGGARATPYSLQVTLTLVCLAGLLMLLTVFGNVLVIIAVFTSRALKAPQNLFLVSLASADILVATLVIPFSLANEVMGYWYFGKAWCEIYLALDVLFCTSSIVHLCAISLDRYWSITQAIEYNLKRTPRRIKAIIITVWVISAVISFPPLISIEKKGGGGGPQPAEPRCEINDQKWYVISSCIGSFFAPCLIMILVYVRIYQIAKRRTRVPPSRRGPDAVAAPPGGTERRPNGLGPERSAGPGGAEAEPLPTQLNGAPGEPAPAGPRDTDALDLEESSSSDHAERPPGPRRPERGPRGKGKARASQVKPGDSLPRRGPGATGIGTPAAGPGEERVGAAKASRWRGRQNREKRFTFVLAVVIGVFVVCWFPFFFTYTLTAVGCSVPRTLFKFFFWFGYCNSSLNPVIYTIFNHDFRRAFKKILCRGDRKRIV

Compound	Ki [1]	Ki [2]	ED50 [3]	ED50 [4]	Ki [5]
COc1cc2c(cc1OC)C1=NO[C@@H](CN3CCN(C/C=C(\C)c4ccccc4)CC3)[C@@H]1CO2 (stereo in doubt; (+)15g) [listing 1 of 2 here]	14 nM	0.2 nM			
COc1cc2c(cc1OC)C1=NOC(CN3CCN(Cc4ccc5ncccc5c4)CC3)C1CO2 (centres undefined)	721 nM	36 nM	0.63 mg/kg	5 mg/kg	117 nM
Fc1ccc2c(c1)CC(CC1CN=CN1)C2 (centres undefined)	23 nM	19 nM	2 mg/kg	2.7 mg/kg	
COc1cc2c(cc1OC)C1=NO[C@@H](CN3CCN(C/C=C/c4ccccc4)CC3)[C@@H]1CO2 (stereo in doubt; (-)5) [listing 1 of 2 here]	42 nM				
COc1cc2c(cc1OC)C1=NO[C@@H](CN3CCN(C/C(C)=C/c4ccccc4)CC3)[C@@H]1CO2 (stereo in doubt; (-)15f) [listing 1 of 2 here]				> 10 mg/kg	
COc1cc2c(cc1OC)C1=NOC(CN3CCN(C/C=C(\C)c4ccccc4)CC3)C1CO2 (centres undefined)	31 nM	0.6 nM	0.2 mg/kg	2.5 mg/kg	
COc1ccc2c(c1)C1=NOC(CN3CCN(C/C=C/c4ccccc4)CC3)C1CO2 (centres undefined)	12 nM	2.3 nM	5 mg/kg	2.5 mg/kg	0.8 nM
COc1cc2c(cc1OC)C1=NOC(CN3CCN(Cc4ccc5ccccc5c4)CC3)C1CO2 (centres undefined)	49 nM	3.1 nM	0.79 mg/kg	5 mg/kg	
COc1cc2c(cc1OC)C1=NO[C@@H](CN3CCN(Cc4ccc5ccccc5c4)CC3)[C@@H]1CO2 (stereo in doubt; (-)15h) [listing 1 of 2 here]	95 nM	9.5 nM			
C(=C\c1ccccc1)/CN1CCN(CC2ON=C3c4ccccc4OCC32)CC1 (centres undefined)	2 nM	1.7 nM	5 mg/kg	2 mg/kg	
COc1cc2c(cc1OC)C1=NO[C@@H](CN3CCN(C/C=C(\C)c4ccccc4)CC3)[C@@H]1CO2 (stereo in doubt; (+)15g) [listing 2 of 2 here]			0.5 mg/kg	0.32 mg/kg	
COc1cc2c(cc1OC)C1=NOC(CN3CCN(Cc4ccccc4)CC3)C1CO2 (centres undefined)	995 nM	89 nM	8 mg/kg	> 10 mg/kg	186 nM
COc1cc2c(cc1OC)C1=NOC(CN3CCN(CC4=Cc5ccccc5C4)CC3)C1CO2 (centres undefined)	315 nM	4.7 nM	0.32 mg/kg	10 mg/kg	22 nM
COc1cc2c(cc1OC)C1=NOC(CN3CCN(C/C(C)=C/c4ccccc4)CC3)C1CO2 (centres undefined)	7.5 nM	0.2 nM		1 mg/kg	
COc1cc2c(cc1OC)C1=NO[C@@H](CN3CCN(C/C(C)=C/c4ccccc4)CC3)[C@@H]1CO2 (stereo in doubt; (+)15f) [listing 1 of 2 here]				3.1 mg/kg	
COc1cc2c(cc1OC)C1=NO[C@@H](CN3CCN(Cc4ccc5ccccc5c4)CC3)[C@@H]1CO2 (stereo in doubt; (+)15h) [listing 1 of 2 here]	14 nM	0.8 nM			
COc1cc2c(cc1OC)C1=NOC(CN3CCN(CCc4ccccc4)CC3)C1CO2 (centres undefined)	> 1000 nM	89 nM	10 mg/kg	> 10 mg/kg	234 nM
COc1cc2c(cc1OC)C1=NO[C@@H](CN3CCN(C/C=C/c4ccccc4)CC3)[C@@H]1CO2 (stereo in doubt; (-)5) [listing 2 of 2 here]			2.5 mg/kg	5 mg/kg	

Compound	Ki [1]	Ki [2]	ED50 [3]	ED50 [4]	Ki [5]
COc1cc2c(cc1OC)C1=NOC(CN3CCN(Cc4cccc5ccccc45)CC3)C1CO2 (centres undefined)	> 1000 nM	89 nM	3.2 mg/kg	> 10 mg/kg	234 nM
COc1ccc2c(c1)OCC1C2=NOC1CN1CCN(C/C=C/c2ccccc2)CC1 (centres undefined)	16 nM	1.9 nM	1.4 mg/kg	2 mg/kg	
COc1cc2c(cc1OC)C1=NO[C@@H](CN3CCN(C/C=C/c4ccccc4)CC3)[C@@H]1CO2 (stereo in doubt; (+)5) [listing 1 of 2 here]			0.51 mg/kg	2.5 mg/kg	
COc1cc2c(cc1OC)C1=NOC(CN3CCN(Cc4cnc5ccccc5c4)CC3)C1CO2 (centres undefined)	> 1000 nM	30 nM	5 mg/kg	5 mg/kg	34 nM
COc1cccc2c1CCC[C@H]2CN(C)CCc1ccc2ccoc2c1	11 nM	2.1 nM	10 mg/kg	> 10 mg/kg	
COc1cc2c(cc1OC)C1=NO[C@@H](CN3CCN(Cc4ccc5ccccc5c4)CC3)[C@@H]1CO2 (stereo in doubt; (-)15h) [listing 2 of 2 here]			1.5 mg/kg	10 mg/kg	
COc1cc2c(cc1OC)C1=NO[C@@H](CN3CCN(C/C=C(\C)c4ccccc4)CC3)[C@@H]1CO2 (stereo in doubt; (-)15g) [listing 1 of 2 here]			> 10 mg/kg	> 10 mg/kg	
COc1cc2c(cc1OC)C1=NO[C@@H](CN3CCN(C/C=C\c4ccccc4)CC3)[C@@H]1CO2			10 mg/kg		
COc1cc2c(cc1OC)C1=NO[C@@H](CN3CCN(C/C=C(\C)c4ccccc4)CC3)[C@@H]1CO2 (stereo in doubt; (-)15g) [listing 2 of 2 here]	405 nM	10 nM			
COc1cc2c(cc1OC)C1=NOC(CN3CCN(Cc4cc5ccccc5s4)CC3)C1CO2 (centres undefined)	> 1000 nM	89 nM	2.5 mg/kg	> 10 mg/kg	98 nM
COc1cc2c(cc1OC)C1=NOC(CN3CCN(CCCc4ccccc4)CC3)C1CO2 (centres undefined)	42 nM	1.9 nM	5 mg/kg	2.5 mg/kg	26 nM
COc1cc2c(cc1OC)C1=NOC(CN3CCN(Cc4csc5ccccc45)CC3)C1CO2 (centres undefined)	370 nM	13 nM			66 nM
COc1cc2c(cc1OC)C1=NO[C@@H](CN3CCN(C/C(C)=C/c4ccccc4)CC3)[C@@H]1CO2 (stereo in doubt; (-)15f) [listing 2 of 2 here]	15 nM	1.4 nM			
COc1cc2c(cc1OC)C1=NO[C@@H](CN3CCN(C/C(C)=C/c4ccccc4)CC3)[C@@H]1CO2 (stereo in doubt; (+)15f) [listing 2 of 2 here]	3 nM	0.1 nM			
COc1cc2c(cc1OC)C1=NOC(CN3CCN(C/C=C/c4ccccc4)CC3)C1CO2 (centres undefined)	42 nM		0.76 mg/kg	2.5 mg/kg	
COc1cc2c(cc1OC)C1=NO[C@@H](CN3CCN(Cc4ccc5ccccc5c4)CC3)[C@@H]1CO2 (stereo in doubt; (+)15h) [listing 2 of 2 here]			0.08 mg/kg	6.1 mg/kg	
COc1cc2c(cc1OC)C1=NOC(CN3CCN(CCC(=O)c4ccccc4)CC3)C1CO2 (centres undefined)		5.3 nM			12 nM
COc1cc2c(cc1OC)C1=NO[C@@H](CN3CCN(C/C=C/c4ccccc4)CC3)[C@@H]1CO2 (stereo in doubt; (+)5) [listing 2 of 2 here]	14 nM				
